Screens deposited in PubChem by The Scripps Research Institute Molecular Screening Center.
Compounds with a hit are over-represented: about 1.8% of the library has one in this group of screens.
HTRA1 inh – inhibitors of human serine peptidase HTRA1. AID 504803. 0.5% of 340,000 active. Q92743. recombinant HTRA1, FP-rhodamine activity-based probe, fluorescence polarization. inhibition, % at 5.96 µM; in the data active = inhibition above about 36%;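 note: 0% = enzyme with DMSO and 100% = wells lacking enzyme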
Target sequence (Q92743 whole entry, looked up): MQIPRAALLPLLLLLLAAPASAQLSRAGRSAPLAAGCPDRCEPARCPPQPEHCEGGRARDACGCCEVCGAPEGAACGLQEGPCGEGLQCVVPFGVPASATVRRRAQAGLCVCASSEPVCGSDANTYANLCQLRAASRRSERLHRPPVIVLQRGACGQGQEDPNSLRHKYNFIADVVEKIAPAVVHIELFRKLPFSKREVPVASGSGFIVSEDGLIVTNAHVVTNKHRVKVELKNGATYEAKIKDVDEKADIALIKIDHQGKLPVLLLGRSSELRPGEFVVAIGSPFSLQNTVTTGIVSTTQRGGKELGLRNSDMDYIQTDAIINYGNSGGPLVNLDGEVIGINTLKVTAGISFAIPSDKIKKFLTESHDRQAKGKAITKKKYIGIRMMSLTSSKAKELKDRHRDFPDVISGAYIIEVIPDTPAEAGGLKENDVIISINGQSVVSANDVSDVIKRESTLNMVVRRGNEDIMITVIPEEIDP
ABHD4 inh – ABHD4 (mouse) inhibition, primary FP screen; 0.54% of 370,000 active; inhibition, % at 8.92 µM; Q8VD66; purified mABHD4, FP-Rh probe fluorescence polarization;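 active = inhibition exceeding the mean over every tested compound plus 3 SD, cut at about 30% in these data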;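 note: 0% = plate median of compound wells and 100% = S159A mutant with DMSO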
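Material: mouse ABHD4 enzyme, wild type; Benchmarks: S159A mutant high control, sample median low control; Buffer or medium: HEPES pH 7.0, NaCl, Pluronic buffer; Signal: fluorescence polarization; Read-out: percent inhibition of probe binding, normalized to plate controls; Timing: pre-incubation 45 min, probe exposure 60 min, at 25 °C; Dosing: 8.92 µM, single dose.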
SIAE primary – inhibitors of human sialic acid acetylesterase SIAE; inhibition, % at 9.66 µM; Q9HAT2; 0.69% of 370,000 active; AID 1053197; SIAE FP-Rh probe binding, fluorescence polarization;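 active = inhibition above a cutoff: mean of compounds within the control limits plus 3 SD of those, cut at about 17% in these data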;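 note: 0% = plate median of compound wells and 100% = probe without SIAE protein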
Tn7 DDE FP – disrupts Tn7 cyclic peptide binding to fibrin D-Dimer-E complex; P02675; FP displacement of FITC-Tn7 peptide from fibrin DD(E); 0% = median of compound wells per plate; inhibition, % at 8.3 µM; 0.13% of 370,000 active; AID 720508;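 active = inhibition above the mean of compounds falling within the control limits plus 3 SD of them, cut at about 14% in these data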;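 note: 0% = plate median of compound wells and 100% = 10 µM Aha-Tn7 peptide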
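assay system = human clot-derived fibrin DD(E) complex | quantity = Fibrin-DD(E) at 2 µM final | timing = 10 min preincubation, 3 h with tracer, room temperature | signal = fluorescence polarization | measure = percent inhibition | benchmarks = high control wells with 10 µM unlabelled Aha-Tn7 peptide (full inhibition) | replicates = singlicate testing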
TCR-CD3 inh – blocks the human TCR-CD3 interaction | TAMRA-labeled TCR probe fluorescence, biochemical | 0.37% of 360,000 active | inhibition, % at 9.4 µM; in the data active = inhibition above about 19%;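 note: recombinant mutant TCR 2C K166C tagged with TAMRA read by polarization; 0% = receptor in buffer alone and 100% = receptor with positive control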
Tn6 DDE FP – DD(E)-Tn6 binding inhibition, primary FP screen | inhibition, % at 8.3 µM | 0.21% of 370,000 active | Fibrin DD(E) TRITC-Tn6 fluorescence polarization displacement | P02675 | AID 720509;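 active = inhibition above a per-campaign cutoff: mean of compounds within control limits plus 3 SD, cut at about 15% in these data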;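 note: 0% = median of all compound wells on the plate and 100% = blocking peptide control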
SIAE confirm – confirmation of human SIAE inhibitors | inhibition, % at 9.66 µM | SIAE FP-Rh activity-based probe, fluorescence polarization | AID 1117263 | 13% of 2,300 active | shares compounds with SIAE primary;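 active = mean inhibition of the replicates above the hit cutoff set in the primary screen, cut at about 17% in these data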;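 note: 0% = SIAE with DMSO and probe and 100% = probe without SIAE; inhibitors lower polarization as more probe stays unbound to SIAE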
* marks the source's active call; other numbers are inactive results; x = not tested or not shown.

SMILES	HTRA1 inh	ABHD4 inh	SIAE primary	Tn7 DDE FP	TCR-CD3 inh	Tn6 DDE FP	SIAE confirm
COC(=O)c1ccccc1NC(=O)/C=N/O	2	4	-3	2	-1	-2	x
Cc1c(C)n(CCc2ccccc2)c2ncnc(NCCCO)c12	-10	-4	18*	1	6	-1	5
CCOc1ccc(NC(=O)CN(C)C(=O)c2c(C)nn(-c3ccccc3)c2Cl)cc1OCC	0	3	19*	-2	-1	1	0
NS(=O)(=O)c1ccc(N/N=C/C=C/c2ccccc2[N+](=O)[O-])cc1	8	3	24*	0	1	-2	0
CC(=O)Nc1ccc2[nH]c(C)cc(=O)c2c1	9	3	-2	-10	-2	2	x
COc1c(O)cc2oc(-c3ccc(O)cc3)cc(=O)c2c1O	-2	11	3	8	4	-6	x
COc1cc(-c2cc(=O)c3ccc(O)cc3o2)cc(OC)c1OC	x	-12	-3	4	-6	-2	x
COC(=O)C1CN(Cc2ccc(F)cc2)CCS(=O)(=O)N1Cc1cn(Cc2ccc(F)cc2)nn1 (stereo not drawn)	x	5	4	1	x	-1	x
Cc1cc(N/N=C/c2ccc(Cl)cc2)nc(NCc2ccccc2)n1	-38	11	7	3	2	-8	x
CCCN(CCC)CC(O)Cn1cc(/C=C/C(=O)c2ccccc2)c2ccccc21 (stereo not drawn)	-8	5	18*	-1	0	2	-6
Cc1ccccc1P(=O)(CO)c1ccccc1C	1	1	178*	4	-10	0	3
C=C(C)c1cccc(C(C)(C)NC(=O)Nc2ccc3[nH]c(=O)[nH]c3c2)c1	5	3	19*	0	1	0	3
FC(F)Oc1ccc(NC(=S)NNc2ccnc3cc(Cl)ccc23)cc1	15	24	35*	-2	-6	0	0
CNC(=S)N/N=C/c1cn(CCOc2cccc(OC)c2)c2ccccc12	4	2	22*	8	5	0	7
CN(C(=O)CCc1cn(C)c2ccccc12)c1ccc(Oc2cccnc2)cc1	x	6	-1	1	3	1	x
NC(=O)c1ccc(NC(=O)COC(=O)CC2CC3CCC2C3)cc1 (stereo not drawn)	0	-4	-2	-6	-1	-2	x
CCOc1cc(N2CCOCC2)c(OCC)cc1NC(=O)CN1C(=O)NC(C)(c2ccc(OC)cc2)C1=O (stereo not drawn)	5	-3	18*	1	-2	2	3
CCOC(=O)[C@]12CCCC=C1N(CCCOC)C(=O)[C@@H]2CC(=O)NCc1cccc2ccccc12	x	-2	-2	1	x	3	x
Cc1ccc(C(=O)O)cc1S(=O)(=O)N1CCCC1	9	-12	-2	12	-8	6	x
C[C@H]1COc2cc(Br)ccc2S(=O)(=O)N1Cc1cn(Cc2ccc(Br)cc2)nn1	x	0	-5	-2	x	-13	x
O=C1S/C(=C\C=C\c2ccco2)C(=O)N1c1ccccc1	9	14	21*	4	-2	-14	3
CCCNS(=O)(=O)c1cccc(C(=O)NNC(=O)c2cc(C)oc2C)c1	2	2	17*	5	-6	-4	-6
O=[N+]([O-])c1cccc(-c2csc(N/N=C/c3cccc(O)c3)n2)c1	4	8	27*	7	7	-4	0
NNC(=O)CC1=NNC(=O)C1	4	-1	19*	1	-4	-2	0
CCc1nc(C)cn1S(=O)(=O)c1cc(C)c(OC)c(C)c1C	-1	4	37*	4	5	4	-2
SMILES	HTRA1 inh	ABHD4 inh	SIAE primary	Tn7 DDE FP	TCR-CD3 inh	Tn6 DDE FP	SIAE confirm
CCc1nc(C)cn1S(=O)(=O)c1cc(C)c(OC)cc1C	-1	2	-2	1	2	4	x
CCc1ccc(CNC(=O)CCS(=O)(=O)Cc2ccccc2F)cc1	-7	-7	20*	5	0	-2	4
COc1ccc(CNS(=O)(=O)CC2NCCc3ccccc32)cc1 (stereo not drawn)	x	4	1	-4	x	-4	x
CCOC(=O)c1c(C)nc2sccn12	-2	0	4	3	7	6	x
COc1cccc(CC(=O)O[C@@H]2CCC[C@@]3(C(=O)N(Cc4ccccc4)c4ccccc43)[C@H]2NC(=O)CCc2ccccc2)c1	x	-5	-2	3	x	-3	x
COC(=O)Cc1nnn2c1[C@@H](C)[C@@H](c1ccccc1Br)O[C@@H](C)C2	x	0	-4	4	1	2	x
COC(=O)C1=CC(=O)C=C(OC)[C@@]12Oc1cc(C)cc(OC)c1C2=O	x	9	1	2	x	-7	x
C/C(=N\NC(=O)c1ccc([N+](=O)[O-])cc1)c1cc2ccccc2oc1=O	6	9	17*	1	6	-7	7
NC(=O)[C@@H]1CCCN1C(=O)[C@@H](Cc1ccccc1)NC(=O)[C@H]1O[C@@H](n2ccc(=O)[nH]c2=O)[C@H](O)[C@@H]1O	x	-2	49*	-4	6	-2	41*
O=C(N/N=C1/CC2CCC1C2)c1cc2ccccc2cc1O (stereo not drawn)	32	29	19*	8	7	1	-8
CC(C)(C)c1ccc(OCCNC(=S)Nc2ccccc2)cc1	-46	-24	17*	-4	7	4	-11
Cc1cccc(NC(=O)OC2CC3CC2[C@H]2CCCCN2C3)c1 (stereo partly drawn)	x	0	14	7	x	-2	x
COC(=O)C1CN(CCc2ccccc2)CCS(=O)(=O)N1Cc1ccc(C(F)(F)F)cc1 (stereo not drawn)	x	-8	0	4	x	-11	x
O=C(NCCCN1CCOCC1)c1ccc(S(=O)(=O)Nc2ccccc2F)cc1	-1	3	17*	1	0	3	-2
CN(C)c1ccc(C(=O)Nc2nnc(-c3ccc(Cl)cc3)o2)cc1	15	-2	18*	-9	2	0	5
Cc1ccccc1C(=O)Nc1ccc(S(=O)(=O)N2CCN(C)CC2)cc1	2	-4	19*	2	-6	-4	-5
CCCCCCC[C@H](N)[C@H](O)C(=O)N(C)[C@@H](CCS(C)=O)C(=O)N[C@@H](Cc1ccc(O)cc1)C(=O)O (stereo partly drawn)	x	1	2	5	x	4	x
COc1cccc(C(=O)N[C@H](C(=O)N2CCC[C@H]2C(=O)NCc2ccccc2)C2CCCCC2)c1	x	-2	-1	-2	-1	5	x
